This is one part of a sample in which hits are shown more often than they occur.
H69AR growth 86K – proliferation blockers of H69AR lung cancer cells, primary screen, cell-based, human, 86K library; hit rate 6% among 85,000; viability, % at 10 µM; H69AR lung tumor viability, ATP luminescence, 72 h; active compounds read low; AID 598, 2007;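 active = viability at or below 40%; inactive = viability above 40%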;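 note: multidrug resistant small cell line overexpressing MRP-1 efflux transporter; 100% = mean luminescence of untreated control wells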
Lung fibro prol – antiproliferative effect on LL 47 fibroblasts – human, LL 47 cells, CellTiter-Glo luminescence, primary screen. LL 47 human lung fibroblast viability, ATP luminescence; active compounds read low. viability, % at 10 µM. hit rate 1.1% among 85,000. AID 719, 2007;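 active = viability at or below 50% in the single dose screen; inactive = viability above 50%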;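 note: compound exposure lasted 72 h before the ATP readout; 100% = median luminescence of untreated cell-only wells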
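Material: Human LL 47 lung fibroblast cells | Input: 1,150 cells/well | Buffer or medium: IMEM plus 15% FBS | Compound dosing: 0.1% DMSO in all compound wells | Times: Overnight cell rest, 72 h compound treatment at 37 °C | Signal: CellTiter-Glo luminescence measuring cellular ATP | Measure: % viability versus median cells-only luminescence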
bCat KO growth – primary screen for growth suppressors in beta-catenin knockout HCT116 cells (colon tumor, human); HCT116 beta-catenin knockout viability, CellTiter-Glo, 60 h; active compounds read low; viability, % at 10 µM; hit rate 1.5% among 140,000;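 active = viability at or under a set limit, the compound median less 4 SD, cut at about 6% in these data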;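 note: 0% = Hyamine 1622 control at 20 µM and 100% = untreated cell control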
HCT116 PTEN-null – growth suppression of PTEN-null HCT116, primary screen, cell-based, CellTiter-Glo; HCT116 PTEN-null viability, 60 h; active compounds read low; AID 827, 2007; viability, % at 10 µM; hit rate 1.2% among 140,000;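 active = viability at or below a set limit, 4 SD under the median of all tested compounds, cut at about 3.7% in these data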;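 note: PTEN knockout HCT116 line with beta catenin targeted HCT116 as companion control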
HUVEC inhibit – inhibitors of HUVEC proliferation, primary screen, cell-based, 384-well | hit rate 1.1% among 86,000 | viability, % at 10 µM (by protocol) | CellTiter-Glo luminescence, 72 h; active compounds read low;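 active = viability at or below 30%; inactive = viability above 30%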;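 note: 100% = median luminescence of DMSO-only cell control wells on each plate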
Starred values were filed as active, the others as inactive; / = no result shown.

SMILES	H69AR growth 86K	Lung fibro prol	bCat KO growth	HCT116 PTEN-null	HUVEC inhibit
Cc1cc(C)cc(N(CC(=O)NCCSc2ccccn2)S(=O)(=O)c2ccccc2)c1	/	/	82.4	64.0	/
Cc1nc(-c2ccccc2)nc2[nH]c(-c3ccccc3)cc(=O)c12	14.8*	96.1	91.4	86.9	55.2
CCOc1ccc(C2=NNC(c3cccs3)=Nc3ccc(OC)cc32)cc1OCC	38.5*	82.6	76.6	76.3	71.0
CC(C)(C)n1nnnc1C(c1cccs1)N1CCN(c2ccccc2)CC1 (stereo not drawn)	81.4	97.3	79.7	75.7	112.3
C=CCn1c(SCC(O)Cn2c3ccccc3c3ccccc32)nnc1-c1ccco1 (stereo not drawn)	26.4*	87.3	85.8	78.5	62.3
CCOc1ccc2[nH]c(=O)c(CN(Cc3ccco3)C(CC)c3nnnn3Cc3ccccc3)cc2c1 (stereo not drawn)	2.4*	88.0	39.2	33.0	74.1
CNC(=O)/C=C1\NC(C)(C)Cc2c1ccc1ccccc21	22.7*	89.5	54.5	55.9	80.2
Cc1ccc(Nc2cc(C)nn2-c2nc(C)cc(C)n2)cc1	13.5*	89.5	20.9	27.3	80.8
Cc1ccc(S(=O)(=O)N(C)CC(O)Cn2c3ccccc3c3ccccc32)cc1 (stereo not drawn)	79.8	98.9	69.4	57.1	87.8
Nc1c(C(=O)NCC2CCCO2)c2nc3ccccc3nc2n1-c1ccccc1 (stereo not drawn)	21.2*	74.1	49.4	56.4	79.0
COc1ccc2[nH]c(=O)c(CN(CCc3ccccc3)Cc3nnnn3CC3CCCO3)cc2c1 (stereo not drawn)	27.4*	93.5	95.0	79.9	83.2
Cc1ccc(C2/C(=C(\O)c3c(C)nc4ccccn34)C(=O)C(=O)N2CCCN2CCOCC2)o1 (stereo not drawn)	93.8	103.9	/	/	103.9
Cc1ccnc(NC(=O)c2ccc(N3C(=O)CCC3=O)cc2)c1	99.5	101.2	85.6	101.8	97.5
CCNC(=O)NC(=O)COC(=O)CCCSc1nc2ccccc2s1	/	/	95.2	86.4	/
COc1ccccc1NC(=O)N(Cc1ccco1)Cc1cc2ccc(C)c(C)c2[nH]c1=O	17.4*	55.0	16.6	24.1	59.1
O=C(Nc1cccc(Cl)c1)Nc1nnc(-c2ccncc2)s1	/	/	3.8*	3.2*	/
C=CCn1c(SC(C)C(=O)NCc2ccc3c(c2)OCO3)nc2scc(-c3ccccc3)c2c1=O (stereo not drawn)	33.6*	94.5	80.8	66.3	74.0
Cc1ccc(C2=CC(c3cccs3)n3nnnc3N2)cc1 (stereo not drawn)	/	/	80.9	70.8	/
C=CCn1c(SCC(=O)Nc2sccc2C(N)=O)nc2ccc(Cl)cc2c1=O	16.5*	84.4	50.6	32.4	57.2
Cc1ccc(NC(=S)N/N=C/c2ccc([N+](=O)[O-])s2)cc1	/	/	1.6*	1.8*	/
CC(C)=NOc1cc(NC(=O)CCl)cc([N+](=O)[O-])c1	/	/	3.3*	3.0*	/
CCOc1ccccc1-c1nc(-c2ccc(NC(=O)Cc3ccccc3OC)cc2)no1	90.0	106.2	87.8	76.0	96.6
COc1ccc(-n2ncc3c(N4CCN(c5cccc(C)c5C)CC4)ncnc32)cc1	7.1*	23.8*	/	/	18.3*
CCC1C/C(=C\c2cccnc2)C(=O)/C(=C/c2cccnc2)C1 (stereo not drawn)	/	/	2.2*	1.5*	/
O=C(Nc1ccc2c(c1)OCO2)NC1(C(F)(F)F)Oc2ccccc2O1	26.4*	92.8	75.3	87.0	79.5
SMILES	H69AR growth 86K	Lung fibro prol	bCat KO growth	HCT116 PTEN-null	HUVEC inhibit
OCC1CCCN1C(=S)Nc1ccccc1 (stereo not drawn)	/	/	97.2	103.0	/
O=C(NCc1cccnc1)c1ccc(COc2ccc3c(c2)CCC3)o1	6.4*	95.1	74.8	64.5	81.0
CC(=O)Oc1ccc(N2C(=O)C3C(C2=O)C2(C)C=CC3(C)O2)cc1 (stereo not drawn)	2.3*	27.0*	/	/	94.7
O=C(CSc1nnc(Cc2cccs2)n1C1CCCCC1)N1CCCc2ccccc21	34.5*	101.1	73.1	64.5	71.2
Cc1cccnc1NC(=O)c1ccc([N+](=O)[O-])o1	/	/	55.7	45.1	/
CC(C)(C)C1CCc2c(sc(NC(=O)c3ccco3)c2C(N)=O)C1 (stereo not drawn)	38.7*	59.3	41.5	50.6	75.5
CSC(=Nc1cccc(C)c1)NC#N	/	/	84.0	91.8	/
Cc1ccccc1CS(=O)(=O)c1snnc1C	/	/	95.5	91.4	/
C=CCN(c1cccc(C(F)(F)F)c1)S(=O)(=O)c1cccc(C(=O)OCC(=O)NCCC)c1	/	/	96.3	99.9	/
CC(=O)Nc1ccc(NC2=Nc3ccccc3N3C2=Nc2c(c(C)nn2-c2ccccc2)C3c2ccccc2)cc1 (stereo not drawn)	67.3	33.5*	21.8	26.9	76.0
N=C1C(c2nc3ccccc3s2)=C(O)CN1Cc1ccccc1	17.1*	52.4	31.0	30.9	46.3
O=Cc1c(N2CCCCCC2)nc2ccccn2c1=O	101.9	93.6	90.9	91.2	93.3
CCCC(=O)OCCNc1cc(SCCC(=O)OC)c2nonc2c1[N+](=O)[O-]	/	/	87.4	95.2	/
Cc1ccc(C(=O)/C=C/C(=O)O)cc1	/	/	70.8	73.0	/
COc1ccc(Cn2c(CCC(=O)Nc3ccccc3)nc3cccnc32)cc1	88.7	95.3	92.9	104.5	75.1
O=C(NCc1ccco1)c1cnn2c(C(F)(F)F)cc(-c3cccs3)nc12	7.1*	86.5	80.3	69.4	91.8
Cc1cccc(-c2nnc(SCC#N)n2-c2cccc(Cl)c2)c1	84.3	105.7	84.8	83.2	103.4
Cc1ccccc1S(=O)(=O)Cc1ccc(C(=O)N2CCN(c3ncccn3)CC2)o1	76.5	98.8	95.1	94.2	92.8
COc1ccc(-c2coc3cc(OC)cc(O)c3c2=O)cc1	87.8	99.0	77.8	88.2	111.3
COc1ccc2[nH]c(=O)c(CN(Cc3ccco3)Cc3nnnn3Cc3ccccc3)cc2c1	/	93.2	89.4	94.8	97.8
CC(C)Oc1cc(O)c2c(=O)c(-c3ccc(O)cc3)coc2c1	11.1*	101.8	76.3	74.3	94.3
Cc1ccc(N(NC(=O)C(O)(c2ccccc2)c2ccccc2)C(=O)CCl)cc1	/	/	3.3*	3.4*	/
CC1CCCCC1NC(=O)c1ccc2c(c1)[nH]c(=O)n2C1CCCC1 (stereo not drawn)	20.7*	92.0	88.0	82.6	104.9
CC(C)(C)C(=O)Nc1cc(NC(=O)C(C)(C)C)cc(C(=O)Nc2cc(C(=O)O)cc(C(=O)O)c2)c1	/	/	89.9	99.7	/
O=C(COC(=O)c1cc(-c2ccccc2)nc2ccccc12)Nc1ccc2c(c1)OCO2	/	/	86.7	117.0	/
CCCCN(CC)C(=O)CSc1nc2ccccc2c(=O)n1CC1COc2ccccc2O1 (stereo not drawn)	60.8	89.0	77.9	67.0	89.5
Cc1cc(C)nc(NS(=O)(=O)c2ccc(N/C=C/C(=O)c3ccc(Cl)c(Cl)c3)cc2)n1	/	/	87.0	76.1	/

Screening data as filed in PubChem BioAssay.
